Measured values: publication PMC5490379 (Molecular pharmaceutics, 2017)
Blank lines part the entries; values can stand above or below the compound they belong to.

How the values were obtained:
[1] = target: T1, σ2 receptor (Rattus norvegicus, UniProt Q5U3Y7); experiment: In vitro σ2 binding assay; details: for Ki σ2: rat liver membrane homogenates, 3 nM [^3H]DTG, 1 μM dextrallorphan; for fold reduction in σ2 affinity: compared with 3a
T1 sequence (Q5U3Y7 1-176): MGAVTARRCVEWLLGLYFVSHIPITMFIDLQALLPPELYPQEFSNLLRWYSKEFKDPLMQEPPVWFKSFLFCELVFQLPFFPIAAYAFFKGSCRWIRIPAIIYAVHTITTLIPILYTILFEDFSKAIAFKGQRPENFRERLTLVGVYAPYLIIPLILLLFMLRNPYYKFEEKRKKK
Procedure, shortened: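 Rat liver membrane homogenate (150–200 µg protein) incubated with 3 nM [3H]DTG (39.4 Ci/mmol) plus 1 µM dextrallorphan to mask σ1 sites, with test compound from 10-4 to 10-12 M. Conditions as for σ1: 50 mM Tris-HCl pH 8.0, 25 °C, 120 min, then filtration. […] IC50 by curve fitting, converted to Ki by Cheng-Prusoff.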

[2] = target: σ1 receptor (Cavia porcellus, UniProt Q60492); experiment: In vitro σ1 binding assay; parameters: species or system guinea pig; details: for Ki σ1: guinea pig brain membrane homogenates; for fold reduction in σ1 affinity: compared with 3a
σ1 receptor (Cavia porcellus, UniProt Q60492), sequence (Q60492 whole entry): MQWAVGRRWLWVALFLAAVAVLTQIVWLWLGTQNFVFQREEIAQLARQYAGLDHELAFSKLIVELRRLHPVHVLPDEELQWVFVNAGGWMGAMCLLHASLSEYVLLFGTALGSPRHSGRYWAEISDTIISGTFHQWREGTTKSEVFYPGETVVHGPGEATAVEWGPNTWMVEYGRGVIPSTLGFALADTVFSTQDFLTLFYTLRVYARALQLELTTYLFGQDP
Procedure, shortened: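 Guinea pig brain membrane homogenate (300–500 µg protein) incubated with 3 nM [3H]-(+)-pentazocine (51.7 Ci/mmol) and test compound (10-4 to 10-12 M) in 50 mM Tris-HCl pH 8.0, 25 °C, 120 min. Stopped with ice-cold 10 mM Tris-HCl pH 8.0, filtered on PEI-soaked glass fibre filters, washed twice. […] IC50 by iterative curve fitting; Ki by Cheng-Prusoff. Protein by Lowry.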

[3] = Mouse liver microsomal assay; type: in vitro ADME; details: liver microsomes
Procedure, shortened: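 Mouse liver microsomes (20 mg/mL stock) diluted in 0.1 M phosphate buffer containing 3.3 mM MgCl2. Test compound added from a 100 µM stock, with verapamil as positive control. Intact test compound quantified over time by LC-MS/MS, and metabolic degradation half-life derived from its disappearance.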

[4] = test system: σ1 receptor; details: ref [10]; cited from earlier work
[5] = test system: PC-3 prostate tumors; details: mice bearing PC-3 prostate tumors; ref [30]; cited from earlier work

- half-life at 1 μM [3]: 5.94 min
- Ki ([2]; Ki σ1, guinea pig brain membrane homogenates, 3 nM [^3H]-(+)-pentazocine): 6.3 nM
Compound: O=C(NCCN1CCCCC1)c1cc(Br)ccc1OCCF [Compound 3a, 5-Bromo-2-(2-fluoroethoxy)-N-{2-(piperidin-1-yl)ethyl}benzamide]

- fold reduction in σ2 affinity [1]: 9 fold
- fold reduction in σ1 affinity [2]: 9 fold
Compound: O=C(NCCN1CCCCC1)c1cc(Br)ccc1OCCCF [Compound 3b, 5-Bromo-2-(3-fluoropropoxy)-N-{2-(piperidin-1-yl)ethyl}benzamide]

- fold reduction in σ2 affinity [1]: 4 fold
- fold reduction in σ1 affinity [2]: 6 fold
Compound: O=C(NCCN1CCCCC1)c1ccc(OCCF)c(Br)c1 [Compound 7a, 3-Bromo-4-(2-fluoroethoxy)-N-{2-(piperidin-1-yl)-ethyl}benzamide]

More lines, now with the values behind:

Compound: O=C(NCCN1CCCCC1)c1cc(Br)ccc1O [Compound 2, 5-Bromo-2-hydroxy-N-{2-(piperidin-1-yl)ethyl}benzamide]
- Ki σ2 [1]: devoid of σ receptor binding affinity
- Ki σ1 ([2]; 3 nM [^3H]-(+)-pentazocine): devoid of σ receptor binding affinity

Compound: O=C(NCCN1CCCCC1)c1ccc(I)cc1 [Compound 4-IPAB]
- σ1 affinity [4]: nanomolar

Compound: O=C(NCCN1CCCCC1)c1ccc(O)c(Br)c1 [Compound 6, 3-Bromo-4-hydroxy-N-{2-(piperidin-1-yl)ethyl}benzamide]
- Ki σ2 [1]: devoid of σ receptor binding affinity
- Ki σ1 ([2]; 3 nM [^3H]-(+)-pentazocine): devoid of σ receptor binding affinity

Compound: COc1ccc(C(=O)NCCN2CCCCC2)cc1I [PIMBA]
- σ1 affinity [4]: nanomolar

Compound: [11CH3]Oc1cccc2c1CCCC2CCCN1CCN(C2CCCCC2)CC1 (stereo not shown) [[^11C]PB28]
- tumor uptake [5]: poor tumor uptake
